Measurements taken from ChEMBL document CHEMBL1122774, “Tri- and tetrapeptide analogues of kinins as potential renal vasodilators” (J Med Chem, 1984).

test system: Canis familiaris; test: Renal vasodilator activity in anesthetized dogs and percent change in heart rate (HR) was determined at 300 ug/Kg/min; type: functional, Canis lupus familiaris
Summary of the method: (§1)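 Primary screen in anesthetized dogs (7-17 kg). Drug infused separately at 3, 30 and 300 µg/(kg min), each infusion lasting 5 min, at about 15-min intervals. Read-outs are renal blood flow, mean arterial blood pressure, heart rate, and RVR (MABP / mean RBF), as percent change. Significance thresholds are defined per number of dogs; n = 1-3 dogs.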

Compound | Change [%]
CC(Cc1ccccc1)(NC(=O)[C@@H]1CCCN1)C(=O)NCCCN.Cl.Cl (stereo partly drawn) | 0

test system: Canis familiaris; test: Renal vasodilator activity in anesthetized dogs and percent change in mean arterial blood pressure (MABP) was determined at 3 ug/Kg/min; type: functional, Canis lupus familiaris; summary of the method: as §1

Compound | Change [%]
COc1ccc(CC(C)(NC(=O)[C@@H]2CCCN2C(=O)CCCc2ccccc2)C(=O)N[C@@H](CCCN=C(N)N)C(=O)O)cc1OC (stereo partly drawn) | -2
CC(CN[C@@H](CCCN=C(N)N)C(=O)O)(Cc1ccccc1)NC(=O)[C@@H]1CCCN1C(=O)CCCc1ccccc1 (stereo partly drawn) | -2
CC(Cc1ccccc1)(NC(=O)[C@@H]1CCCN1C(=O)CCCc1ccccc1)C(=O)NCCCN.Cl (stereo partly drawn) | 0

test system: Canis familiaris; test: In vivo percent change in renal blood flow at 30 ug/Kg/min.; type: functional, Canis lupus familiaris, Kidney; summary of the method: as §1

Compound | Change [%]
COc1ccc(CC(C)(NC(=O)[C@@H]2CCCN2C(=O)CCCc2ccccc2)C(=O)N[C@@H](CCCN=C(N)N)C(=O)O)cc1OC (stereo partly drawn) | 8.5
CC(Cc1ccccc1)(NC(=O)[C@@H]1CCCN1)C(=O)NCCCN.Cl.Cl (stereo partly drawn) | 1
CC(CN[C@@H](CCCN=C(N)N)C(=O)O)(Cc1ccccc1)NC(=O)[C@@H]1CCCN1C(=O)CCCc1ccccc1 (stereo partly drawn) | 10
CC(Cc1ccccc1)(NC(=O)[C@@H]1CCCN1C(=O)CCCc1ccccc1)C(=O)NCCCN.Cl (stereo partly drawn) | 5.5

test system: Canis familiaris; test: Renal vasodilator activity in anesthetized dogs and percent change in renal vascular resistance (RVR) was determined at 30 ug/Kg/min; type: functional, Canis lupus familiaris; summary of the method: as §1

Compound | Change [%]
CC(CN[C@@H](CCCN=C(N)N)C(=O)O)(Cc1ccccc1)NC(=O)[C@@H]1CCCN1C(=O)CCCc1ccccc1 (stereo partly drawn) | -9
CC(Cc1ccccc1)(NC(=O)[C@@H]1CCCN1C(=O)CCCc1ccccc1)C(=O)NCCCN.Cl (stereo partly drawn) | -6

test system: Canis familiaris; test: In vivo percent change in canine heart rate at 3 ug/Kg/min.; type: functional, Canis lupus familiaris; summary of the method: as §1

Compound | Change [%]
COc1ccc(CC(C)(NC(=O)[C@@H]2CCCN2C(=O)CCCc2ccccc2)C(=O)N[C@@H](CCCN=C(N)N)C(=O)O)cc1OC (stereo partly drawn) | 4.5
CC(Cc1ccccc1)(NC(=O)[C@@H]1CCCN1)C(=O)NCCCN.Cl.Cl (stereo partly drawn) | -1
CC(CN[C@@H](CCCN=C(N)N)C(=O)O)(Cc1ccccc1)NC(=O)[C@@H]1CCCN1C(=O)CCCc1ccccc1 (stereo partly drawn) | 0
CC(Cc1ccccc1)(NC(=O)[C@@H]1CCCN1C(=O)CCCc1ccccc1)C(=O)NCCCN.Cl (stereo partly drawn) | -1.5

test system: Canis familiaris; test: In vivo percent change in canine heart rate at 30 ug/Kg/min.; type: functional, Canis lupus familiaris; summary of the method: as §1

Compound | Change [%]
COc1ccc(CC(C)(NC(=O)[C@@H]2CCCN2C(=O)CCCc2ccccc2)C(=O)N[C@@H](CCCN=C(N)N)C(=O)O)cc1OC (stereo partly drawn) | 1
CC(Cc1ccccc1)(NC(=O)[C@@H]1CCCN1)C(=O)NCCCN.Cl.Cl (stereo partly drawn) | -1
CC(CN[C@@H](CCCN=C(N)N)C(=O)O)(Cc1ccccc1)NC(=O)[C@@H]1CCCN1C(=O)CCCc1ccccc1 (stereo partly drawn) | -7
CC(Cc1ccccc1)(NC(=O)[C@@H]1CCCN1C(=O)CCCc1ccccc1)C(=O)NCCCN.Cl (stereo partly drawn) | 0.3

test system: Canis familiaris; test: In vivo percent change in canine heart rate at 300 ug/Kg/min.; type: functional, Canis lupus familiaris; summary of the method: as §1

Compound | Change [%]
COc1ccc(CC(C)(NC(=O)[C@@H]2CCCN2C(=O)CCCc2ccccc2)C(=O)N[C@@H](CCCN=C(N)N)C(=O)O)cc1OC (stereo partly drawn) | 2.5
CC(CN[C@@H](CCCN=C(N)N)C(=O)O)(Cc1ccccc1)NC(=O)[C@@H]1CCCN1C(=O)CCCc1ccccc1 (stereo partly drawn) | -23
CC(Cc1ccccc1)(NC(=O)[C@@H]1CCCN1C(=O)CCCc1ccccc1)C(=O)NCCCN.Cl (stereo partly drawn) | 0.5

test system: Canis familiaris; test: In vivo percent change in canine mean arterial blood pressure (MABP) at 3 ug/Kg/min.; type: functional, Canis lupus familiaris; summary of the method: as §1

Compound | Change [%]
CC(Cc1ccccc1)(NC(=O)[C@@H]1CCCN1)C(=O)NCCCN.Cl.Cl (stereo partly drawn) | 1

test system: Canis familiaris; test: In vivo percent change in canine mean arterial blood pressure (MABP) at 30 ug/Kg/min.; type: functional, Canis lupus familiaris; summary of the method: as §1

Compound | Change [%]
COc1ccc(CC(C)(NC(=O)[C@@H]2CCCN2C(=O)CCCc2ccccc2)C(=O)N[C@@H](CCCN=C(N)N)C(=O)O)cc1OC (stereo partly drawn) | -1
CC(Cc1ccccc1)(NC(=O)[C@@H]1CCCN1)C(=O)NCCCN.Cl.Cl (stereo partly drawn) | -1
CC(CN[C@@H](CCCN=C(N)N)C(=O)O)(Cc1ccccc1)NC(=O)[C@@H]1CCCN1C(=O)CCCc1ccccc1 (stereo partly drawn) | 0
CC(Cc1ccccc1)(NC(=O)[C@@H]1CCCN1C(=O)CCCc1ccccc1)C(=O)NCCCN.Cl (stereo partly drawn) | -0.5

test system: Canis familiaris; test: In vivo percent change in canine mean arterial blood pressure (MABP) at 300 ug/Kg/min.; type: functional, Canis lupus familiaris; summary of the method: as §1

Compound | Change [%]
COc1ccc(CC(C)(NC(=O)[C@@H]2CCCN2C(=O)CCCc2ccccc2)C(=O)N[C@@H](CCCN=C(N)N)C(=O)O)cc1OC (stereo partly drawn) | -2
CC(Cc1ccccc1)(NC(=O)[C@@H]1CCCN1)C(=O)NCCCN.Cl.Cl (stereo partly drawn) | -1
CC(CN[C@@H](CCCN=C(N)N)C(=O)O)(Cc1ccccc1)NC(=O)[C@@H]1CCCN1C(=O)CCCc1ccccc1 (stereo partly drawn) | 8
CC(Cc1ccccc1)(NC(=O)[C@@H]1CCCN1C(=O)CCCc1ccccc1)C(=O)NCCCN.Cl (stereo partly drawn) | -3.5

test system: Canis familiaris; test: In vivo percent change in canine renal blood flow (RBF) at 3 ug/Kg/min.; type: functional, Canis lupus familiaris, Kidney; summary of the method: as §1

Compound | Change [%]
COc1ccc(CC(C)(NC(=O)[C@@H]2CCCN2C(=O)CCCc2ccccc2)C(=O)N[C@@H](CCCN=C(N)N)C(=O)O)cc1OC (stereo partly drawn) | 7.5
CC(Cc1ccccc1)(NC(=O)[C@@H]1CCCN1)C(=O)NCCCN.Cl.Cl (stereo partly drawn) | 5
CC(CN[C@@H](CCCN=C(N)N)C(=O)O)(Cc1ccccc1)NC(=O)[C@@H]1CCCN1C(=O)CCCc1ccccc1 (stereo partly drawn) | 11
CC(Cc1ccccc1)(NC(=O)[C@@H]1CCCN1C(=O)CCCc1ccccc1)C(=O)NCCCN.Cl (stereo partly drawn) | 4

test system: Canis familiaris; test: In vivo percent change in canine renal blood flow (RBF) at 300 ug/Kg/min.; type: functional, Canis lupus familiaris, Kidney; summary of the method: as §1

Compound | Change [%]
COc1ccc(CC(C)(NC(=O)[C@@H]2CCCN2C(=O)CCCc2ccccc2)C(=O)N[C@@H](CCCN=C(N)N)C(=O)O)cc1OC (stereo partly drawn) | 5
CC(Cc1ccccc1)(NC(=O)[C@@H]1CCCN1)C(=O)NCCCN.Cl.Cl (stereo partly drawn) | 2
CC(CN[C@@H](CCCN=C(N)N)C(=O)O)(Cc1ccccc1)NC(=O)[C@@H]1CCCN1C(=O)CCCc1ccccc1 (stereo partly drawn) | 4
CC(Cc1ccccc1)(NC(=O)[C@@H]1CCCN1C(=O)CCCc1ccccc1)C(=O)NCCCN.Cl (stereo partly drawn) | 10

test system: Canis familiaris; test: In vivo percent change in canine renal vascular resistance (RVR) at 3 ug/Kg/min.; type: functional, Canis lupus familiaris; summary of the method: as §1

Compound | Change [%]
COc1ccc(CC(C)(NC(=O)[C@@H]2CCCN2C(=O)CCCc2ccccc2)C(=O)N[C@@H](CCCN=C(N)N)C(=O)O)cc1OC (stereo partly drawn) | -8.5
CC(Cc1ccccc1)(NC(=O)[C@@H]1CCCN1)C(=O)NCCCN.Cl.Cl (stereo partly drawn) | -4
CC(CN[C@@H](CCCN=C(N)N)C(=O)O)(Cc1ccccc1)NC(=O)[C@@H]1CCCN1C(=O)CCCc1ccccc1 (stereo partly drawn) | -12
CC(Cc1ccccc1)(NC(=O)[C@@H]1CCCN1C(=O)CCCc1ccccc1)C(=O)NCCCN.Cl (stereo partly drawn) | -3.5

test system: Canis familiaris; test: In vivo percent change in canine renal vascular resistance (RVR) at 30 ug/Kg/min.; type: functional, Canis lupus familiaris; summary of the method: as §1

Compound | Change [%]
COc1ccc(CC(C)(NC(=O)[C@@H]2CCCN2C(=O)CCCc2ccccc2)C(=O)N[C@@H](CCCN=C(N)N)C(=O)O)cc1OC (stereo partly drawn) | -8.5
CC(Cc1ccccc1)(NC(=O)[C@@H]1CCCN1)C(=O)NCCCN.Cl.Cl (stereo partly drawn) | -1

test system: Canis familiaris; test: In vivo percent change in canine renal vascular resistance (RVR) at 300 ug/Kg/min.; type: functional, Canis lupus familiaris; summary of the method: as §1

Compound | Change [%]
COc1ccc(CC(C)(NC(=O)[C@@H]2CCCN2C(=O)CCCc2ccccc2)C(=O)N[C@@H](CCCN=C(N)N)C(=O)O)cc1OC (stereo partly drawn) | -7
CC(Cc1ccccc1)(NC(=O)[C@@H]1CCCN1)C(=O)NCCCN.Cl.Cl (stereo partly drawn) | -3
CC(CN[C@@H](CCCN=C(N)N)C(=O)O)(Cc1ccccc1)NC(=O)[C@@H]1CCCN1C(=O)CCCc1ccccc1 (stereo partly drawn) | -4
CC(Cc1ccccc1)(NC(=O)[C@@H]1CCCN1C(=O)CCCc1ccccc1)C(=O)NCCCN.Cl (stereo partly drawn) | -11.5
